Activity calls are given as the source filed them. No cut-off for these calls is given here.
How the values were obtained:
[1] = Cytotoxicity against human KB3-1 cells by MTT assay; assay type: functional, cell-based; details: KB 3-1
[2] = Cytotoxicity against human KBH5.0 cells by MTT assay; assay type: functional, cell-based; details: KBH5.0 cell
Salmonidae [3] = assay: Binding affinity to salmon testes duplex DNA assessed as transition temperature
In short: (§1)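 Thermal melting. Salmon testes duplex DNA at 15 μM base pairs, with macrocyclic ligand at 15 μM. Telomeric d[T2G3(T2AG3)3A] at 4 μM strand, with macrocyclic ligand at 20 μM. Buffer was 10 mM EPPS pH 7.5, with KCl added to 50 mM total K+. Transition temperature was taken for DNA with and without ligand.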

Homo sapiens [4] = species: Homo sapiens; assay: Binding affinity to […] human telomeric DNA sequence d[T2G3(T2AG3)3A] assessed as transition temperature; in short: as §1
Salmonidae [5] = assay: Effect on thermal stability of salmon testes duplex DNA assessed as transition temperature; in short: as §1
Homo sapiens [6] = species: Homo sapiens; assay: Effect on thermal stability of G-quadruplex human telomeric DNA sequence d[T2G3(T2AG3)3A] assessed as transition temperature; in short: as §1
[7] = Cytotoxicity against human KBV1 cells by MTT assay; assay type: functional, cell-based; details: KB-V1
[8] = Cytotoxicity against human RPMI8402 cells by MTT assay; assay type: functional, cell-based; details: RPMI 8402
P388 = assay: Cytotoxicity against mouse P388 cells by MTT assay; assay type: functional, cell-based

Row | SMILES | IC50 [1] [nM] | IC50 [2] [nM] | Activity (Salmonidae [3]) | Activity (Homo sapiens [4]) | Activity (Salmonidae [5]) | Activity (Homo sapiens [6]) | IC50 [7] [nM] | IC50 [8] [nM] | IC50 (P388) [nM]
1 | CC(C)[C@@H]1NC(=O)c2coc(n2)-c2coc(n2)-c2coc(n2)C/C=C/c2coc(n2)-c2coc(n2)-c2coc1n2 | 38 | 43 | inactive | Active | inactive | Active | 3300 | 25 | 45
2 | CC(C)[C@@H]1NC(=O)c2coc(n2)-c2coc(n2)-c2coc(n2)[C@H](C(C)C)NC(=O)c2coc(n2)-c2coc(n2)-c2coc1n2 [HEXAOXAZOLE DIVALINE] | 300 | 500 | inactive | Active | inactive | Active | 8000 | 410 | 500

Reference: ChEMBL document CHEMBL1157428, “Ring-closing metathesis for the synthesis of a highly G-quadruplex selective macrocyclic hexaoxazole having enhanced cytotoxic potency” (Bioorg Med Chem Lett, 2008)
